Measured values: publication PMC4227764 (Nucleic Acids Research, 2014)
Like-named read-outs stand apart in the source and are kept apart here.

What was measured:
Escherichia coli RNase P = conditions: cited from earlier work
Fl-pre-tRNA^Asp = experiment: FA titration: binding of compounds to Fl-pre-tRNA^Asp; set-up: species or system Bacillus subtilis; conditions: for change in anisotropy (ΔFA) upon binding to Fl-pre-tRNA^Asp: Figure 4A, buffer B; for Kd: read-out: Kd for Fl-pre-tRNA^Asp, 37°C
Outline: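 RNA first heat-denatured 3 min at 95°C, then refolded at 37°C. Kd taken from the dependence of the FA signal on compound concentration. Competition run at fixed compound with varied yeast tRNAMix in buffer B.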

native yeast tRNA^Phe = conditions: cited from earlier work
[1] = target: Bacillus subtilis RNase P; type: biochemical; conditions: read-out: IC50 for inhibition of RNase P; Buffer B (pH 7.2, 10 mM MgCl2, 100 mM KCl), 50 nM Fl-pre-tRNA^Asp, 0.4 nM RNase P, 4 nM P protein, 37°C
[2] = target: Dictyostelium discoideum RNase P; conditions: read-out: Ki (non-competitive); cited from earlier work
B. subtilis RNase P = target: T1, B. subtilis RNase P (Bacillus subtilis, UniProt P25814); experiment: RNase P cleavage activity in response to HTS reagents; type: biochemical
T1 sequence (P25814 1-116): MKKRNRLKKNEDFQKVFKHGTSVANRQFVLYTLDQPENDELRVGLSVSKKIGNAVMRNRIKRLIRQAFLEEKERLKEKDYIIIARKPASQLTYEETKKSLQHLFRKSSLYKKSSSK
Outline: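 B. subtilis holoenzyme formed by adding P protein to refolded P RNA, 30 min at 37°C. Enzyme pre-incubated 30 min with 2% DMSO at 30°C. Reaction started with an equal volume of Fl-pre-tRNAAsp substrate, quenched with 80 mM CaCl2 at various times. Fluorescence polarization read at λex 485 nm / λem 520 nm.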

[3] = Buffer B + 12 mg/ml yeast tRNA^Mix
[4] = Buffer B, 50 nM Fl-pre-tRNA^Asp

Row | Compound | IC50 (Escherichia coli RNase P) | change in anisotropy (ΔFA) upon binding to Fl-pre-tRNA^Asp (Fl-pre-tRNA^Asp) | Kd (Fl-pre-tRNA^Asp; [3]) | Kd (Fl-pre-tRNA^Asp; [4]) | IC50 [1] | other results
1 | COc1ccc(C[C@H](N)C(=O)N[C@H]2[C@@H](O)[C@H](n3cnc4c(N(C)C)ncnc43)O[C@@H]2CO)cc1 [puromycin] | ~3000 µM |  |  |  |  | 
2 | NC[C@@H]1O[C@H](O[C@H]2[C@@H](O)[C@H](O[C@@H]3[C@@H](O)[C@H](N)C[C@H](N)[C@H]3O[C@H]3O[C@H](CN)[C@@H](O)[C@H](O)[C@H]3N)O[C@@H]2CO)[C@H](N)[C@@H](O)[C@@H]1O [NeoB, neomycin B] | 60 µM | ~50 mA | 100 ± 20 µM | 90 ± 5 µM | 23 ± 3 µM | Kd (native yeast tRNA^Phe): 90 µM; Ki [2]: 143 µM
3 | C[S+](C)[O-] [DMSO, dimethyl sulfoxide] |  |  |  |  |  | inhibition of RNase P activity (B. subtilis RNase P; 2% DMSO): 20%
4 | NC[C@H]1O[C@H](O[C@H]2[C@H](O)[C@@H](O[C@H]3O[C@H](CO)[C@@H](O)[C@H](N)[C@H]3O)[C@H](N)C[C@@H]2N)[C@H](N)[C@@H](O)[C@@H]1O [KanB, kanamycin B] |  | ~35 mA | 540 ± 60 µM | 220 ± 20 µM | 52 ± 6 µM | 
5 | Spiramycin |  |  |  |  |  | effect on steady-state turnover (Escherichia coli RNase P): activate the steady-state turnover
6 | nonidet P-40 [NP-40] |  |  |  |  |  | effect on RNase P activity (B. subtilis RNase P; 0.01–0.1% v/v): unaffected
